Experimental data from ChEMBL document CHEMBL4393721 (Eur J Med Chem, 2019).
Active and inactive are the calls of the source. The calls are words filed in the database; no cut-off is given here.

Columns and labels:
[1] = tested on: HepG2; assay: Antiinflammatory activity in human HepG2 cells assessed as inhibition of TNFalpha-induced IkappaBalpha degradation at 2 uM pretreated for 1 hr followed by TNFalpha addition and measured after 30 mins by Western blot analysis; format: functional, cell-based
In short: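 HepG2 cells grown in DMEM with 10% FBS were exposed to compound for 1 hr and to TNFα (20 ng/mL) for 30 min. Lysates were run on 10% SDS-PAGE and immunoblotted for IκBα with ECL detection. Band grey values were quantified by densitometry. Data are mean ± SEM of three independent experiments.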

[2] = target: T1, Nuclear receptor subfamily 4immunitygroup A member 1 (Homo sapiens, UniProt P22736); assay: Binding affinity to recombinant human N-terminal His-tagged Nur77 LBD (367 to 598 residues) expressed in Escherichia coli BL21(DE3) incubated for 30 secs by fluorescence quenching assay
[3] = tested on: HepG2; assay: Induction of apoptosis in TNFalpha-treated human HepG2 cells assessed as PARP cleavage at 2 uM incubated for 10 hrs by Western blot analysis; format: cell-based; settings: hepg2, 10 h
[4] = target: T1, Nuclear receptor subfamily 4immunitygroup A member 1; assay: Binding affinity to Myc-Nur77 (unknown origin) expressed in human HepG2 cells co-transfected with Flag tagged TRAF2 assessed as effect on protein interaction with TRAF2 at 2 uM incubated for 1 hr in presence of TNFalpha by co-immunoprecipitation assay; format: cell-based
In short: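 HepG2 cells were transfected with Myc-Nur77 and Flag-TRAF2, then treated for 1 hr with compound (2 μM) plus TNFα (20 ng/mL). Lysis buffer was 10 mM Tris pH 7.4, 150 mM NaCl, 1% Triton X-100, 5 mM EDTA and protease inhibitors. Lysate was incubated with 1 μg antibody for 2 hr at 4 °C, pulled down with protein A/G sepharose, washed, and read by Western blot.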

[5] = Induction of apoptosis in TNFalpha-treated human HepG2 cells assessed as normal cells at 2 uM incubated for 10 hrs by FITC Annexin V and propidium iodide staining based flow cytometric analysis (reference value: 88.37%); format: cell-based; settings: read-out: Activity
In short: (§1)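 HepG2 cells grown in DMEM with 10% FBS were treated for 10 hr with compound (2 μM) plus TNFα (20 ng/mL). Cells were collected in binding buffer, stained with FITC-Annexin V and propidium iodide at room temperature, and analysed by flow cytometry. Quadrants as labelled: UL necrotic, UR viable apoptotic, LR non-viable apoptotic, LL normal.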

[6] = target: T1, Nuclear receptor subfamily 4immunitygroup A member 1; assay: Binding affinity to GFP-Nur77 (unknown origin) expressed in human HepG2 cells cotransfected with mCherry-p62/SQSTM1 assessed as co-localization with p62/SQSTM1 in cytoplasm in presence of TNFalpha by DAPI staining based confocal microscopic analysis; format: cell-based
In short: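 HepG2 cells were transfected with GFP-Nur77 and mCherry-p62/SQSTM1, then treated with TNFα plus compound. Cells were fixed in paraformaldehyde, with nuclei counterstained by DAPI (1:10000). Nur77–p62 colocalization was imaged by fluorescence or LSM-510 confocal microscopy.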

[7] = tested on: HepG2; assay: Induction of apoptosis in TNFalpha-treated human HepG2 cells assessed as necrotic cells at 2 uM incubated for 10 hrs by FITC Annexin V and propidium iodide staining based flow cytometric analysis (reference value: 1.29%); format: cell-based; settings: hepg2, 10 h; in short: as §1
[8] = tested on: HepG2; assay: Induction of apoptosis in TNFalpha-treated human HepG2 cells assessed as viable apoptotic cells at 2 uM incubated for 10 hrs by FITC Annexin V and propidium iodide staining based flow cytometric analysis (reference value: 3.69%); format: cell-based; settings: hepg2, 10 h; in short: as §1
[9] = tested on: HepG2; assay: Induction of apoptosis in TNFalpha-treated human HepG2 cells assessed as non-viable apoptotic cells at 2 uM incubated for 10 hrs by FITC Annexin V and propidium iodide staining based flow cytometric analysis (reference value: 6.65%); format: cell-based; settings: hepg2, 10 h; in short: as §1
[10] = Toxicity in zebrafish embryo AB assessed as mortality at 0.125 uM incubated for 24 hrs relative to control; parameters: species or system Danio rerio; settings: in vivo, read-out: Activity
[11] = Toxicity in zebrafish embryo AB assessed as mortality at 0.5 uM incubated for 24 hrs; parameters: species or system Danio rerio; settings: in vivo
In short: (§2)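 Wild-type AB zebrafish embryos (20 per condition), collected within 0.5 h of spawning, were exposed from 2 hpf to 0.5, 1 or 1.25 µM compound in fish water, with 0.1% DMSO as control. Embryos were observed and imaged every 24 h. Mortality was scored at 24 and 72 hpf and malformation rate at 72 hpf.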

[12] = Toxicity in zebrafish embryo AB assessed as mortality at 0.5 uM incubated for 72 hrs relative to control; parameters: species or system Danio rerio; settings: in vivo, read-out: Activity; in short: as §2
[13] = Toxicity in zebrafish embryo AB assessed as induction of malformation at 0.5 to 1.25 uM incubated for 24 to 72 hrs; parameters: species or system Danio rerio; settings: in vivo; in short: as §2
[14] = Toxicity in zebrafish embryo AB assessed as mortality at 0.125 uM incubated for 24 hrs; parameters: species or system Danio rerio; settings: in vivo
[15] = Toxicity in zebrafish embryo AB assessed as mortality at 0.5 uM incubated for 72 hrs; parameters: species or system Danio rerio; settings: in vivo; in short: as §2

T1 sequence (P22736 whole entry, the tested form may be a part): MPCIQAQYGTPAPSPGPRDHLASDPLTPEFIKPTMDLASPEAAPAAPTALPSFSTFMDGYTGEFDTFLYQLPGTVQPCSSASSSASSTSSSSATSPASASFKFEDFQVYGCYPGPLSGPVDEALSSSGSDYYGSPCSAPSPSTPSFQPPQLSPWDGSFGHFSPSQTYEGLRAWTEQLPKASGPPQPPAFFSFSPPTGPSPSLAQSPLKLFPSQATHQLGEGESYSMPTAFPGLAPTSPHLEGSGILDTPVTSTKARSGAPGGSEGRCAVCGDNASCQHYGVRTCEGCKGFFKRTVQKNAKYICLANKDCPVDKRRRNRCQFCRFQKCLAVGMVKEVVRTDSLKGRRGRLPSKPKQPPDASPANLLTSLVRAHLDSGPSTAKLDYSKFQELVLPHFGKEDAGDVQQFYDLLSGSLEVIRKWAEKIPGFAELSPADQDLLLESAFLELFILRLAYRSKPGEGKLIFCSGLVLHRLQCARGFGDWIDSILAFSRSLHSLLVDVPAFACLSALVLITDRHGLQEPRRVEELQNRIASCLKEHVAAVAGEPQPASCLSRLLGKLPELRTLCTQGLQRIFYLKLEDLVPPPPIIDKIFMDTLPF

Row | Compound | inhibition [1] | Kd [2] | Kd ([2]; read-out: Kd) [nM] | also measured
1 | Cc1c(O)c(O)cc2c1[C@H](c1cc[nH]c1)C=C1[C@@]2(C)CC[C@@]2(C)[C@@H]3C[C@](C)(C(=O)O)CC[C@]3(C)CC[C@]12C | inactive | Not Active | – | –
2 | COC(=O)[C@]1(C)CC[C@]2(C)CC[C@]3(C)C4=CC=C5C(=CC(=O)C(OC)=C5C)[C@]4(C)CC[C@@]3(C)[C@@H]2C1 | inactive | – | 2940 | –
3 | COC(=O)[C@]1(C)CC[C@]2(C)CC[C@]3(C)C4=CCc5c(cc(OC)c(OC)c5C)[C@]4(C)CC[C@@]3(C)[C@@H]2C1 | inactive | Not Active | – | –
4 | COc1cc2c(c(C)c1O)CC=C1[C@@]2(C)CC[C@@]2(C)[C@@H]3C[C@](C)(C(=O)O)CC[C@]3(C)CC[C@]12C | inactive | Not Active | – | –
5 | COC(=O)[C@]1(C)CC[C@]2(C)CC[C@]3(C)C4=CCc5c(cc(O)c(OC)c5C)[C@]4(C)CC[C@@]3(C)[C@@H]2C1 | – | Not Active | – | –
6 | COc1c(O)cc2c(c1C)CC=C1[C@@]2(C)CC[C@@]2(C)[C@@H]3C[C@](C)(C(=O)O)CC[C@]3(C)CC[C@]12C | inactive | Not Active | – | –
7 | COc1cc2c(c(C)c1OC)CC=C1[C@@]2(C)CC[C@@]2(C)[C@@H]3C[C@](C)(C(=O)O)CC[C@]3(C)CC[C@]12C | inactive | Not Active | – | –
8 | COP(=O)(OC)[C@@H]1C=C2[C@@](C)(CC[C@@]3(C)[C@@H]4C[C@](C)(C(=O)O)CC[C@]4(C)CC[C@]23C)c2cc(O)c(O)c(C)c21 | inactive | Not Active | – | –
9 | CC1=C(O)C(=O)C=C2C1=CC=C1[C@@]2(C)CC[C@@]2(C)[C@@H]3C[C@](C)(C(=O)F)CC[C@]3(C)CC[C@]12C | Active | – | 720 | –
10 | CC(=O)C[C@@H]1C=C2[C@@](C)(CC[C@@]3(C)[C@@H]4C[C@](C)(C(=O)O)CC[C@]4(C)CC[C@]23C)c2cc(O)c(O)c(C)c21 | inactive | – | 3800 | –
11 | CC1=C(O)C(=O)C=C2C1=CC=C1[C@@]2(C)CC[C@@]2(C)[C@@H]3C[C@](C)(C(=O)OC(C)C)CC[C@]3(C)CC[C@]12C | Active | – | 520 | –
12 | COC(=O)[C@]1(C)CC[C@]2(C)CC[C@]3(C)C4=CC=C5C(=CC(=O)C(O)=C5C)[C@]4(C)CC[C@@]3(C)[C@@H]2C1 [PRISTIMERIN] | Active | – | 960 | –
13 | Cc1c(O)c(O)cc2c1[C@H](CN)C=C1[C@@]2(C)CC[C@@]2(C)[C@@H]3C[C@](C)(C(=O)O)CC[C@]3(C)CC[C@]12C | inactive | Not Active | – | –
14 | COC(=O)[C@]1(C)CC[C@]2(C)CC[C@]3(C)C4=CC=C5C(=CC(=O)C(OCC(F)F)=C5C)[C@]4(C)CC[C@@]3(C)[C@@H]2C1 | inactive | – | 3300 | –
15 | COC(=O)[C@]1(C)CC[C@]2(C)CC[C@]3(C)C4=CCc5c(cc(OC)c(O)c5C)[C@]4(C)CC[C@@]3(C)[C@@H]2C1 | inactive | Not Active | – | –
16 | CCOC1=C(C)C2=CC=C3[C@@](C)(CC[C@@]4(C)[C@@H]5C[C@](C)(C(=O)OC)CC[C@]5(C)CC[C@]34C)C2=CC1=O | inactive | – | 4130 | –
17 | CCNC(=O)[C@]1(C)CC[C@]2(C)CC[C@]3(C)C4=CC=C5C(=CC(=O)C(O)=C5C)[C@]4(C)CC[C@@]3(C)[C@@H]2C1 | Active | – | 830 | Activity [3]: Toxic; Activity [4]: Active; viability at 10 h, 2 µM [5]: 53.7%; Activity [6]: Active; Activity [7]: 3.92%; Activity [8]: 18.35%; Activity [9]: 24%
18 | CCCNC(=O)[C@]1(C)CC[C@]2(C)CC[C@]3(C)C4=CC=C5C(=CC(=O)C(O)=C5C)[C@]4(C)CC[C@@]3(C)[C@@H]2C1 | Active | – | 270 | –
19 | CC1=C(O)C(=O)C=C2C1=CC=C1[C@@]2(C)CC[C@@]2(C)[C@@H]3C[C@](C)(C(=O)O)CC[C@]3(C)CC[C@]12C [CELASTROL] | Active | – | – | mortality at 24 h, 0.125 µM [10]: 90%; Activity [3]: Toxic; Activity [4]: Active; viability at 10 h, 2 µM [5]: 62.9%; Activity [6]: Active; Activity [7]: 1.75%; Activity [11]: Toxic; mortality at 72 h, 0.5 µM [12]: 100%; Activity [8]: 10.34%; Activity [9]: 24.98%; Activity [13]: Toxic
20 | Cc1c(O)c(O)cc2c1CC=C1[C@@]2(C)CC[C@@]2(C)[C@@H]3C[C@](C)(C(=O)O)CC[C@]3(C)CC[C@]12C [DIHYDROCELASTROL] | Active | – | 870 | Activity [3]: Non-Toxic; Activity [4]: Active; viability at 10 h, 2 µM [5]: 85%; Activity [14]: Toxic; Activity [6]: Active; Activity [15]: Toxic; Activity [7]: 0.79%; Activity [11]: Toxic; Activity [8]: 3.12%; Activity [9]: 11.09%; Activity [13]: Toxic
21 | Cc1c(O)c(O)cc2c1C(=O)C=C1[C@@]2(C)CC[C@@]2(C)[C@@H]3C[C@](C)(C(=O)O)CC[C@]3(C)CC[C@]12C | inactive | – | 2690 | –
22 | Cc1c(O)c(O)cc2c1[C@H](C)C=C1[C@@]2(C)CC[C@@]2(C)[C@@H]3C[C@](C)(C(=O)O)CC[C@]3(C)CC[C@]12C | inactive | Not Active | – | –
23 | CNC(=O)[C@]1(C)CC[C@]2(C)CC[C@]3(C)C4=CC=C5C(=CC(=O)C(O)=C5C)[C@]4(C)CC[C@@]3(C)[C@@H]2C1 | Active | – | 800 | –
24 | Cc1c(O)c(O)cc2c1[C@H](C[N+](=O)[O-])C=C1[C@@]2(C)CC[C@@]2(C)[C@@H]3C[C@](C)(C(=O)O)CC[C@]3(C)CC[C@]12C | inactive | – | 5560 | –
25 | CCOC(=O)[C@]1(C)CC[C@]2(C)CC[C@]3(C)C4=CC=C5C(=CC(=O)C(O)=C5C)[C@]4(C)CC[C@@]3(C)[C@@H]2C1 | Active | – | 220 | –
